An excerpt weighted towards active compounds, which were near 3.4% of everything screened.
DTT redox prof: compounds producing H2O2 with reducing agent – biochemical, NIH compound library profiling, artefact control for MLSCN library redox annotation, primary screen; activation, % at 10 µM; DTT-dependent redox cycling H2O2, phenol red/HRP absorbance; 100% = 100 µM peroxide control, 0% = buffer; AID 878; 200,000 compounds, 0.03% hits;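 active = activation of at least 50% relative to the plate's high and low controls in the primary single-dose screen; inactive = activation below 50%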;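 also: compound incubated with DTT at 0.8 mM final as the reducing agent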
MDM2 E3 inh: inhibitors of human Mdm2 E3 ubiquitin ligase; Q00987; cell-based MDM2 ubiquitination luciferase reporter, 2 h; 0 = plate control, 100 = twice control, blank-subtracted; signal enhancement, % at 5 µM; 210,000 compounds, 0.11% hits;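 active = signal enhancement of 30% or more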;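 also: luminescence tracks abundance of the self-degrading MDM2-luciferase fusion protein; higher signal means inhibition of MDM2 E3 ligase activity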
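Assay system: stable mammalian line carrying autodegrading MDM2–luciferase fusion reporter; Input: 2000 cells in each well; Compound dosing: single-point 5 µM; Schedule: 2 h compound exposure at 37 °C; Signal: SteadyLite luciferase luminescence after 15 min room-temperature reagent incubation; Evaluation: % luminescence enhancement versus blank-corrected plate control mean; Benchmarks: plate controls and plate blanks.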
Cl transport mod: modulates chloride dependent transport by human KCC2 | Q9H2X9 | 190,000 compounds, 2.2% hits | B-score of Tl+ flux slope (higher = more flux/activation; lower = inhibition) at 10 µM | KCC2 cells, thallium flux FluoZin-2 fluorescence;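 active = thallium flux slope and its plate-corrected score both differing from the plate sample mean at a set confidence after two filtering rounds, in either direction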;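 also: slope of fluorescence scaled to starting intensity during 10 to 20 s after thallium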
ROMK mod: modulators of human ROMK potassium channel; Tet-inducible ROMK, thallium flux fluorescence; actives lie on both sides; 130,000 compounds, 2% hits; AID 1918; P48048; B-score at 10 µM;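 active = signal ratio slope over the read window, or its plate-corrected B-score, at least 3 SD from the plate mean, either direction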;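 also: B-score of the F/F0 ratio slope over 7 to 12 s after thallium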
Target sequence (P48048 whole entry, looked up): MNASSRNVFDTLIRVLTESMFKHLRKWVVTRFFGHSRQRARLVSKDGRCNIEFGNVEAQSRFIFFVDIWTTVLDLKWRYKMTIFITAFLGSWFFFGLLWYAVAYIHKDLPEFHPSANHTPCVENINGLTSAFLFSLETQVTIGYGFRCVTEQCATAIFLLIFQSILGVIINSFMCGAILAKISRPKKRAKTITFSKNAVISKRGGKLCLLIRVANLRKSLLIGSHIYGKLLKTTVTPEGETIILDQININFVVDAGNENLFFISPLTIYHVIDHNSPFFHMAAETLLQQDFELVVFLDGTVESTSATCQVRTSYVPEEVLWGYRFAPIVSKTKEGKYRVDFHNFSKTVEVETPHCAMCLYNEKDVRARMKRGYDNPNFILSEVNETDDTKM
p97 inhibitor: blocks human p97 ATPase activity. P55072. recombinant p97 ATPase, Kinase-Glo ATP luminescence, 3 h. 220,000 compounds, 0.42% hits. AID 1481. inhibition, % at 8 µM; in the data active = inhibition above about 15%
PKD1 kinase inh: blocks activity of human protein kinase D1; inhibition, % (no concentration beside the values); Q15139; 200,000 compounds, 0.056% hits; PKD1 kinase fluorescence polarization assay; in the data active = inhibition above about 50%
ROMK retest: human ROMK channel modulation, retest confirmation. shares compounds with ROMK mod. ROMK thallium flux, fluorescence ratio; hits give low values. normalized thallium flux (F/F0 slope) at 10 µM. 3,000 compounds, 54% hits. AID 1917;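 active = Flux at 10 µM at least 3 SD below or above vehicle control mean in one or both replicates; inconclusive = no clear call, values can overlap the other calls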
A number is an active result; n = inactive; u = inconclusive; x = no result given.

SMILES | DTT redox prof | MDM2 E3 inh | Cl transport mod | ROMK mod | p97 inhibitor | PKD1 kinase inh | ROMK retest
Cc1ccccc1NS(=O)(=O)c1ccc(Cl)cc1 | n | n | n | n | n | n | x
CC(=O)N1CCN(C(=S)c2ccc(-c3ccc(Cl)cc3)o2)CC1 | n | n | n | -2.55 | n | n | 0.0551
O=C(Nc1ccccc1N1CCCCC1)c1ccccc1F | n | n | x | n | n | n | x
CCOC(=O)c1ccc(N2C(=O)c3n[nH]c(C)c3C2c2ccc(OC)c(OC)c2)cc1 (stereo not given) | n | n | n | x | n | n | n
O=C(CSc1nc(-c2ccccc2Cl)ns1)NCc1ccc2c(c1)OCO2 | n | n | n | x | n | n | x
O=C1CC(N2CCN(Cc3ccc4c(c3)OCO4)CC2)C(=O)N1c1cccc2ccccc12 (stereo not given) | n | n | n | -3.1 | n | n | 0.055
O=C(C1=C[C@@H](c2ccc(C(F)(F)F)cc2)C[C@@H](OCCCCO)O1)N1CCOCC1 | n | x | n | x | n | n | x
CC(=O)c1c(C)[nH]c(C(=O)Nc2nc(C)cs2)c1C | n | n | n | 2.8 | n | n | n
Cc1ccccc1NC(=O)c1ccc(NS(=O)(=O)c2cc(C(C)(C)C)cc(C)c2C)cc1 | n | n | n | x | n | n | x
Cc1ccc2c(C(=O)N3CCN(c4ccccc4)CC3)cc(-c3cccnc3)nc2c1C | n | n | n | 1.9 | n | n | n
CCC(=O)Nc1cc(C(=O)OCc2ccc(C(=O)Oc3ccccc3)cc2)ccc1C | n | n | n | n | n | n | x
CCCC(C(=O)NC1CCCC1)N(Cc1cccs1)C(=O)c1snc(C(N)=O)c1N (stereo not given) | n | n | n | x | n | n | n
O=c1oc2ccccc2cc1-c1nc(-c2cccs2)cs1 | n | n | n | -4.5 | n | n | 0.018
Cc1nnc(Sc2c(-c3ccccc3)c3ccc(Cl)cc3[nH]c2=O)s1 | n | n | n | x | n | n | x
O=C(CCCn1cnc([N+](=O)[O-])n1)Nc1cccc2ccccc12 | n | n | n | n | n | n | n
C/C(=N\NC(=O)C1CC1)c1ccc(NC(=O)c2ccc(Br)o2)cc1 | n | n | n | n | n | n | x
O=C(Cc1ccccc1)N1CCc2ccccc21 | n | n | x | n | n | n | x
CCc1nc(N2CCN(C(C)=O)CC2)c(C#N)c2c1COC(C)(C)C2 | x | n | n | x | n | x | x
COc1cc(/C=N/N=C(N)N)ccc1OCc1ccccc1Cl | n | n | n | -3.72 | n | n | 0.0553
CCCCOc1cccc(/C=N/NC(=O)c2csc(C)c2C)c1 | n | n | n | n | n | n | x
COc1nc(N)nc(N2CCOCC2)n1 | n | n | n | x | n | n | x
C(#CCN1CCOCC1)COCCOC(c1ccccc1)c1ccccc1 | n | x | n | 1 | n | n | n
CC(=O)N(CN1C(=O)c2ccccc2C1=O)c1cccc(C)c1 | n | n | n | n | n | n | x
Cc1sc2cc3c(c(C(=O)c4ccccc4)[n+]2c1C)-c1cccc2cccc-3c12 | n | n | n | -3.1 | n | n | 0.055
O=C(O)CCN1C(=O)/C(=C\c2cccc(OCC(=O)Nc3ccc(Cl)cc3)c2)SC1=S | x | n | n | x | n | x | 0.053
SMILES | DTT redox prof | MDM2 E3 inh | Cl transport mod | ROMK mod | p97 inhibitor | PKD1 kinase inh | ROMK retest
Cc1nc2cc(F)ccc2n1C1CCN(S(=O)(=O)c2ccccc2)CC1 | n | n | n | -6.13 | n | n | u
CC(=O)c1c(C)[nH]c(C(=O)NCc2ccco2)c1C | n | n | n | n | n | n | x
COc1cc(C(=O)Nc2ccc3oc(-c4cccnc4)nc3c2)cc(OC)c1OC | n | n | n | n | n | n | n
N#Cc1c(N)n(CCOC(=O)c2cccc(Br)c2)c2nc3ccccc3nc12 | n | n | n | n | n | n | n
CCOc1ccccc1/C=N/NC(=O)c1cccc(S(=O)(=O)N2CCOCC2)c1 | n | n | n | n | n | n | x
S=C(CN1CCCC1=S)NCCc1ccccc1 | x | n | n | x | n | x | n
Cc1ccc(NC(=O)CS(=O)(=O)c2cn(CC(=O)N3CCOCC3)c3ccccc23)cc1 | n | n | n | n | n | n | x
Cc1[nH]c2ccccc2c1CN1CCN(c2ccccn2)CC1 | x | n | n | -3.7 | n | x | 0.065
CC1CCc2c(sc3ncn(CCO)c(=O)c23)C1 (stereo not given) | n | n | n | n | n | n | x
Cc1oc(CC(C)C)cc1C(=O)Nc1ccc(C(=O)O)cc1 | n | n | n | n | n | n | x
CC(C)C(c1nnnn1Cc1ccc(F)cc1)N1CCN(Cc2ccc3c(c2)OCO3)CC1 (stereo not given) | n | n | x | -2.3 | n | n | 0.054
CCOC(=O)C(C)Oc1cccc2c(=O)n(CC(=O)NCc3ccc(F)cc3)ccc12 (stereo not given) | x | n | n | 3.6 | n | x | n
Cn1c(=O)c2[nH]c(-c3ccccc3Cl)c(O)c2n(C)c1=O | n | n | n | -3.9 | n | n | 0.063
Cc1ccc(C(=O)OCC(=O)Nc2ccccc2)cc1NC(=O)c1ccco1 | n | n | n | -5.38 | n | n | n
O=C(NC(=S)Nc1ccc(N2CCOCC2)cc1)c1ccccc1 | n | n | x | x | n | n | x
CS(=O)(=O)c1nc(-c2ccco2)cc(C(F)(F)F)n1 | n | n | x | -3.57 | n | n | 0.0572
O=C(CCCOc1ccc(Cl)cc1Cl)Nc1ccncc1 | n | n | n | n | n | n | x
Brc1ccc(NC2=Nc3ccccc3CC2)cc1 | n | n | n | x | n | n | n
CC1=Nc2ccc(C)cc2/C1=C/c1c(N)n2c(S(=O)(=O)C(C)C)nsc2nc1=O | n | n | n | n | n | n | x
CC(C)(C)c1csc(NC(=O)c2cccs2)n1 | n | n | n | n | n | n | x
Cc1ccc(CSCCNC(=O)c2ccc(Cl)c(S(=O)(=O)N3CCOCC3)c2)cc1 | n | n | n | -3.96 | n | n | n
CCC(=O)N1CCc2cc(S(=O)(=O)N3CCN(c4ccccn4)CC3)ccc21 | n | n | n | 3.6 | n | n | n
O=C(Nc1cccc(O)c1)c1cc(S(=O)(=O)N2CCCC2)ccc1Cl | n | n | n | 3.35 | n | n | 0.101
CCCSc1ncnc2c1oc1ccccc12 | n | n | n | n | n | n | x
Cn1ncc2c(=O)[nH]cnc21 | n | n | n | n | n | n | x
COc1cc2c(cc1OC)CN(CC(=O)Nc1cccc(C)c1)CC2 | n | n | n | x | n | n | x
CCS(=O)(=O)c1ccc(O)c(NC(=O)Nc2ccc(C(C)(C)C)cc2)c1 | x | n | n | -2.5 | n | x | n
O=C(c1ccccc1)N1CCN(C2CC3CCC2C3)CC1 (stereo not given) | n | n | n | x | n | n | x

Screening results from PubChem.
